Experimental data reported in PubChem BioAssay.
Active and inactive are the calls of the source.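 The calls were made as follows, unless noted: active = viability at or under a set limit in both replicates, limit being median viability minus 3 SD (cut at about 48% in these data, passing the limit was not always enough); inconclusive = at or under the limit in just one replicate; inactive = at or above the limit in both replicates.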

Assay: HUVEC growth inhibition – cell-based, human, primary screen (AID 575;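 active = viability at or below 30% in both replicate assays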;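 also: 100% = median of untreated cell wells with 0.1% DMSO on each plate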)
Details: HUVEC proliferation, CellTiter-Glo luminescence, 72 h; at 10 µM; hits give low values
In short: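 Test system: primary human umbilical vein endothelial cells. Quantity: 1250 cells/well. Compound: single 10 µM dose, 0.1% DMSO, from 5x medium stock. Timing: 72 h treatment at 37 °C. Detection: ATP-based CellTiter-Glo luminescent read. Benchmarks: vehicle and MePR control wells. Format: 384-well plates coated with collagen.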

**Q.** For `CCCCC(CC)Cn1c2nc3ccccc3nc2c2c(=N)oc(C)nc21` (stereo unspecified), which viability is on record?
**A.** 3.36% (active)

**Q.** With `O=C(Sc1nnnn1C1CCCCC1)c1cccs1` as the molecule, how does the viability read?
**A.** 102% (inactive)

**Q.** With `Cc1cc(=O)[nH]c2c1cnn2Cc1ccccc1` as the molecule, how does the viability read?
**A.** 116% (inactive)

**Q.** For `O=C(CN1CCOCC1)Nc1cccc(C(=O)Nc2cccc(C(F)(F)F)c2)c1`, which viability is on record?
**A.** 95.5% (inactive)

**Q.** With `CCOC(=O)CS(=O)(=O)c1nc(-c2ccccc2)cc(C(F)(F)F)n1` as the molecule, how does the viability read?
**A.** 5.62% (active)

**Q.** Which viability does the source give for `CCn1c(Cc2ccccc2)nnc1SCC(=O)Nc1nc2ccccc2s1` here?
**A.** 87.9% (inactive)

**Q.** Which viability does the source give for `CCOc1ccccc1N(CC(=O)N1CCOCC1)S(=O)(=O)c1ccccc1` here?
**A.** 108% (inactive)

**Q.** Which viability does the source give for `O=C(Nc1ccc(Cl)cc1)N1CCSCC1` here?
**A.** 97.6% (inactive)

**Q.** Which viability does the source give for `CC(=O)c1cccc(NS(=O)(=O)c2ccc3c(c2)oc(=O)n3C)c1` here?
**A.** 92.4% (inactive)

**Q.** For `O=C1c2ccccc2C(=O)N1CCCCN1CCN(CCCCN2C(=O)c3ccccc3C2=O)CC1`, which viability is on record?
**A.** 93% (inactive)

**Q.** Which viability does the source give for `CCCC1CCC(C(=O)Nn2c(C)nc3ccccc3c2=O)CC1` (stereo unspecified) here?
**A.** 104% (inactive)

**Q.** For `Cc1cnn(C(=S)NCc2ccco2)c1`, which viability is on record?
**A.** 70.2% (inactive)

**Q.** Which viability does the source give for `Cc1ccccc1CN1CCN(CC(=O)NCc2ccco2)C1=O` here?
**A.** 101% (inactive)

**Q.** With `CC1(C)C2CCC1(CS(=O)(=O)NCc1ccc(C(=O)O)cc1)C(=O)C2` (stereo unspecified) as the molecule, how does the viability read?
**A.** 103% (inactive)

**Q.** Which viability does the source give for `Cc1cccc2cc(C#N)c(SCCN3CCCCC3)nc12` here?
**A.** 61.8% (inactive)

**Q.** With `CC1(C)CC(=O)c2c(O)cc(O)cc2O1` as the molecule, how does the viability read?
**A.** 107% (inactive)

**Q.** Which viability does the source give for `Cc1nc(C)c(C(=O)C2=C(O)C(=O)N(CCN3CCOCC3)C2c2ccco2)s1` (stereo unspecified) here?
**A.** 109% (inactive)

**Q.** For `Cc1cc(C(F)(F)F)nc(SCC(=O)NC2=NC(=O)C(C)S2)n1` (stereo unspecified), which viability is on record?
**A.** 96% (inactive)

**Q.** For `CN(c1cccc(NC(=O)COc2ccccc2)c1)S(C)(=O)=O`, which viability is on record?
**A.** 108% (inactive)

**Q.** With `Cc1noc(C)c1COc1cccc(C(=O)Oc2ccc3c(c2)OCO3)c1` as the molecule, how does the viability read?
**A.** 88.8% (inactive)

**Q.** With `COc1ccc(N(CC(=O)Nc2ccccc2SC)S(C)(=O)=O)cc1OC` as the molecule, how does the viability read?
**A.** 113% (inactive)

**Q.** With `Cc1cc(C)n(S(=O)(=O)c2cc(C(=O)O)c(Cl)cc2Cl)n1` as the molecule, how does the viability read?
**A.** 102% (inactive)

Assay: H69AR cell proliferation blockers – human, duplicate replicates, primary screen (AID 580);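 also: 100% = mean luminescence of untreated wells and 0% = no signal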
Details: H69AR lung tumor cells viability, ATP luminescence, 72 h; at 10 µM; hits give low values

**Q.** For `CC1(C)NC(=O)N(CN2C(=O)NC(C)(C)C2=O)C1=O`, which viability is on record?
**A.** 102% (inactive)

**Q.** For `Cc1ccccc1NC(=O)C1CCC(C)(C(=O)O)C1(C)C` (stereo unspecified), which viability is on record?
**A.** 99.8% (inactive)

**Q.** For `CC(C)[C@H](NC(=O)OC(C)(C)C)c1nnc(S(=O)(=O)Cc2c(F)cccc2Cl)o1`, which viability is on record?
**A.** 1.65% (active)

**Q.** Which viability does the source give for `CSC1CCCCC1(O)CSc1nc2c(cc1C#N)CCCC2` (stereo unspecified) here?
**A.** 92.6% (inactive)

**Q.** Which viability does the source give for `Cc1cccc(NC(=O)CCn2ccnc2C)c1` here?
**A.** 92.3% (inactive)

**Q.** With `CCCSc1nnc(-c2ccccc2NC(=O)CC)c(=O)[nH]1` as the molecule, how does the viability read?
**A.** 103% (inactive)

**Q.** With `Cc1ccc(S(=O)(=O)N2CCCC2C(=O)OCc2ccco2)cc1` (stereo unspecified) as the molecule, how does the viability read?
**A.** 77.2% (inactive)

**Q.** For `Cc1ccc(C2C(C#N)=C(N)Oc3cc4c(cc32)OCO4)cc1` (stereo unspecified), which viability is on record?
**A.** 10.2% (active)

**Q.** For `CCNc1oc(COc2ccccc2F)nc1C#N`, which viability is on record?
**A.** 100% (inactive)

**Q.** Which viability does the source give for `CC(C)Cc1nnc(NC(=O)CCC(=O)N2CCOCC2)s1` here?
**A.** 96.2% (inactive)

**Q.** With `Cc1cccc(OCC(=O)Nc2ccccc2N2CCN(C(=O)C(C)C)CC2)c1C` as the molecule, how does the viability read?
**A.** 88.8% (inactive)

**Q.** With `CC1(C)NC(=O)N(CCOc2cccc(Cl)c2Cl)C1=O` as the molecule, how does the viability read?
**A.** 102% (inactive)

**Q.** Which viability does the source give for `Cn1c(=O)[nH]c(=O)c2c1nc(NC1CCCCC1)n2CC(=O)NC1CCCCC1` here?
**A.** 94.7% (inactive)

**Q.** Which viability does the source give for `COc1ccc(Nc2ncc3c(n2)CC(c2ccc(OC)cc2)CC3=O)cc1` (stereo unspecified) here?
**A.** 97.4% (inactive)

**Q.** Which viability does the source give for `COc1ccc(OC)c(Nc2ncnc3c2cnn3-c2ccccc2)c1` here?
**A.** 90.5% (inactive)

**Q.** Which viability does the source give for `O=C(c1ccc(-c2ccccc2)cc1)N1CCC(C(=O)N2CCCC2)CC1` here?
**A.** 104% (inactive)

**Q.** For `Cc1cccc(NCc2ccccc2O)c1`, which viability is on record?
**A.** 94.6% (inactive)

**Q.** For `CCCCC(CC)Cn1c2nc3ccccc3nc2c2c(=N)oc(C)nc21` (stereo unspecified), which viability is on record?
**A.** 1.91% (active)

**Q.** For `O=C(Sc1nnnn1C1CCCCC1)c1cccs1`, which viability is on record?
**A.** 98.7% (inactive)

**Q.** For `Cc1cc(=O)[nH]c2c1cnn2Cc1ccccc1`, which viability is on record?
**A.** 98.9% (inactive)

**Q.** For `O=C(CN1CCOCC1)Nc1cccc(C(=O)Nc2cccc(C(F)(F)F)c2)c1`, which viability is on record?
**A.** 101% (inactive)

**Q.** With `CCOC(=O)CS(=O)(=O)c1nc(-c2ccccc2)cc(C(F)(F)F)n1` as the molecule, how does the viability read?
**A.** 1.61% (active)

**Q.** With `CCn1c(Cc2ccccc2)nnc1SCC(=O)Nc1nc2ccccc2s1` as the molecule, how does the viability read?
**A.** 104% (inactive)

**Q.** With `CCOc1ccccc1N(CC(=O)N1CCOCC1)S(=O)(=O)c1ccccc1` as the molecule, how does the viability read?
**A.** 99% (inactive)

**Q.** With `O=C(Nc1ccc(Cl)cc1)N1CCSCC1` as the molecule, how does the viability read?
**A.** 107% (inactive)

**Q.** With `CC(=O)c1cccc(NS(=O)(=O)c2ccc3c(c2)oc(=O)n3C)c1` as the molecule, how does the viability read?
**A.** 106% (inactive)

**Q.** Which viability does the source give for `O=C1c2ccccc2C(=O)N1CCCCN1CCN(CCCCN2C(=O)c3ccccc3C2=O)CC1` here?
**A.** 97.5% (inactive)

**Q.** Which viability does the source give for `CCCC1CCC(C(=O)Nn2c(C)nc3ccccc3c2=O)CC1` (stereo unspecified) here?
**A.** 98.2% (inactive)

**Q.** With `Cc1cnn(C(=S)NCc2ccco2)c1` as the molecule, how does the viability read?
**A.** 84.5% (inactive)

**Q.** Which viability does the source give for `Cc1ccccc1CN1CCN(CC(=O)NCc2ccco2)C1=O` here?
**A.** 83% (inactive)

**Q.** With `CC1(C)C2CCC1(CS(=O)(=O)NCc1ccc(C(=O)O)cc1)C(=O)C2` (stereo unspecified) as the molecule, how does the viability read?
**A.** 108% (inactive)

**Q.** For `Cc1cccc2cc(C#N)c(SCCN3CCCCC3)nc12`, which viability is on record?
**A.** 68.2% (inactive)

**Q.** With `CC1(C)CC(=O)c2c(O)cc(O)cc2O1` as the molecule, how does the viability read?
**A.** 99.7% (inactive)

**Q.** For `Cc1nc(C)c(C(=O)C2=C(O)C(=O)N(CCN3CCOCC3)C2c2ccco2)s1` (stereo unspecified), which viability is on record?
**A.** 86.3% (inactive)

**Q.** With `Cc1cc(C(F)(F)F)nc(SCC(=O)NC2=NC(=O)C(C)S2)n1` (stereo unspecified) as the molecule, how does the viability read?
**A.** 100% (inactive)

**Q.** Which viability does the source give for `CN(c1cccc(NC(=O)COc2ccccc2)c1)S(C)(=O)=O` here?
**A.** 96% (inactive)

**Q.** For `Cc1noc(C)c1COc1cccc(C(=O)Oc2ccc3c(c2)OCO3)c1`, which viability is on record?
**A.** 79.5% (inactive)

**Q.** Which viability does the source give for `COc1ccc(N(CC(=O)Nc2ccccc2SC)S(C)(=O)=O)cc1OC` here?
**A.** 98.2% (inactive)

**Q.** For `Cc1cc(C)n(S(=O)(=O)c2cc(C(=O)O)c(Cl)cc2Cl)n1`, which viability is on record?
**A.** 82.6% (inactive)
